Assay results gathered from unrelated publications.
Lines come from different studies, so protocols differ. Converted amounts (≈) assume the structure as drawn.
Organism: Pseudomonas aeruginosa
Effect on: microbial growth

The MIC of `CCCCCCCCCCCC(=O)OC[C@H]1O[C@@H](n2cc(C)c(=O)[nH]c2=O)C[C@@H]1O` is reported as 8 µg/mL (≈ 18.8 µM) (broth dilution).
The MIC of `COC(=O)c1cc(-c2cccc(NC(=O)Nc3ccc(F)cc3F)c2)on1` is reported as > 64 µg/mL (broth dilution; ATCC27853).
`CC1(C)S[C@@H]2[C@H](NC(=O)[C@H](N)c3ccccc3)C(=O)N2[C@H]1C(=O)O` has an MIC of > 64 µg/mL (broth dilution; ATCCBAA2108; drug-resistant strain).
The MIC of `CC1(C)SC2C(NC(=O)C(NC(=O)C3=C(O)C(Cc4ccc([N+](=O)[O-])cc4)NC3=O)c3ccccc3)C(=O)N2C1C(=O)O` (stereo not drawn) is reported as 50 µg/mL (≈ 82 µM).
For `CC(=O)C1=C(O)C(CC(C)C)NC1=O` (stereo not drawn), the MIC was > 200 µg/mL (PA01).
`COC(=O)c1cc(-c2cccc(NC(=S)Nc3ccc(OC)cc3)c2)on1` gave an MIC of > 64 µg/mL (broth dilution; ATCC27853).
With `Cc1cc(/C=C2\Sc3ccccc3N2CCCN2CCC(C)CC2)c2ccccc2[n+]1C.[I-]` the MIC was 64 µg/mL (broth dilution; ATCCBAA2108; drug-resistant strain).
For `CC1(C)SC2C(NC(=O)C(NC(=O)C3=C(O)CN(c4ccccc4)C3=O)c3ccccc3)C(=O)N2C1C(=O)O` (stereo not drawn), the MIC was 100 µg/mL (≈ 182 µM).
`COC(=O)c1cc(-c2cccc(NC(=O)NCc3ccccc3)c2)on1` has an MIC of > 64 µg/mL (broth dilution; ATCC27853).
For `C[n+]1c(/C=C/c2c[nH]c3ccccc23)cc(/C=C2\Sc3ccccc3N2CCCN2CCCC2)c2ccccc21.[I-]`, the MIC was 32 µg/mL (broth dilution; ATCCBAA2108; drug-resistant strain).
`COC(=O)c1cc(-c2cccc(NC(=O)Nc3cc(OC)ccc3OC)c2)on1` has an MIC of > 64 µg/mL (broth dilution; ATCC27853).
`CN[C@H](CC(C)C)C(=O)N[C@H]1C(=O)N[C@@H](CC(N)=O)C(=O)N[C@H]2C(=O)N[C@H]3C(=O)N[C@H](C(=O)N[C@H](C(=O)O)c4cc(O)cc(O)c4-c4cc3ccc4O)[C@H](O)c3ccc(c(Cl)c3)Oc3cc2cc(c3O[C@@H]2O[C@H](CO)[C@@H](O)[C@H](O)[C@H]2O[C@H]2C[C@](C)(N)[C@H](O)[C@H](C)O2)Oc2ccc(cc2Cl)[C@H]1O` has an MIC of > 64 µg/mL (broth dilution; ATCCBAA2108; drug-resistant strain).
For `CCOC(=O)c1nnn(-c2cccc(NC(=O)Nc3ccc(Cl)c(Cl)c3)c2)c1C`, the MIC was > 64 µg/mL (broth dilution; ATCC27853).
With `CCCCCCC#Cc1cncc(-c2nnc(SCc3cc([N+](=O)[O-])cc([N+](=O)[O-])c3)n2C)c1` the MIC was ≥ 20 µg/mL.
`CO[C@H]1/C=C/O[C@@]2(C)Oc3c(C)c(O)c4c(O)c(c(/C=N/N5CCN(C)CC5)c(O)c4c3C2=O)NC(=O)/C(C)=C\C=C\[C@H](C)[C@H](O)[C@@H](C)[C@@H](O)[C@@H](C)[C@H](OC(C)=O)[C@@H]1C` has an MIC of > 64 µg/mL (broth dilution; ATCCBAA2108; drug-resistant strain).
